Assay results taken from ChEMBL document CHEMBL3751760, “Discovery of Novel Potent and Selective Agonists at the Melanocortin-3 Receptor” (J Med Chem, 2015).
One block for each compound: values may come before it. Active and inactive are the calls of the source. No cut-off for these calls is given here. Where a SMILES comes first, the peptide text is derived from it. Bridges are numbered along the chain shown (N, C = ends). [ ]: non-standard residue; d: D form. d2Nal = N[C@H](Cc1ccc2ccccc2c1)C(=O)O; Nle = CCCC[C@H](N)C(=O)O

Legend:
[1] = molecular target: T1, Melanocyte-stimulating hormone receptor (Homo sapiens, UniProt Q01726); assay: Displacement of 125I-labeled [Nle4,DPhe7]-alpha-MSH from human melanocortin 1 receptor expressed in HEK293 cells incubated for 40 mins by gamma counting analysis; format: cell-based
How it was run: (§1)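 Whole-cell competition on stably transfected HEK293 cells, 100000 cells/well, seeded 48 h ahead. Binding buffer: MEM with Earle's salts, 25 mM HEPES pH 7.4, 0.2% BSA, 1 mM 1,10-phenanthroline, leupeptin, bacitracin. After washing, cells lysed with NaOH/Triton X-100 and read by γ counting.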
Target sequence in this assay (Q01726 whole entry): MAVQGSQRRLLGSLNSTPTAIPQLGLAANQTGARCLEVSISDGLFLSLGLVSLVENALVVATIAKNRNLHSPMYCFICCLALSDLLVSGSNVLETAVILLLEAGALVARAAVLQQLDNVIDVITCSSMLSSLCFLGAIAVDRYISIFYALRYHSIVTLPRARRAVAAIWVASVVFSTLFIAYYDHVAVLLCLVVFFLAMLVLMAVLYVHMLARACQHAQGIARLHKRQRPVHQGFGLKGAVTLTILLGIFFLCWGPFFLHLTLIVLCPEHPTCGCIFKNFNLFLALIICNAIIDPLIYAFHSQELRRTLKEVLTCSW

Melanocortin receptor 4 [2] = molecular target: T2, Melanocortin receptor 4 (Homo sapiens, UniProt P32245); assay: Agonist activity at human melanocortin 4 receptor expressed in HEK293 cells assessed as intracellular cAMP accumulation incubated for 3 mins in presence of IBMX; format: functional, cell-based
T2 sequence (P32245 whole entry): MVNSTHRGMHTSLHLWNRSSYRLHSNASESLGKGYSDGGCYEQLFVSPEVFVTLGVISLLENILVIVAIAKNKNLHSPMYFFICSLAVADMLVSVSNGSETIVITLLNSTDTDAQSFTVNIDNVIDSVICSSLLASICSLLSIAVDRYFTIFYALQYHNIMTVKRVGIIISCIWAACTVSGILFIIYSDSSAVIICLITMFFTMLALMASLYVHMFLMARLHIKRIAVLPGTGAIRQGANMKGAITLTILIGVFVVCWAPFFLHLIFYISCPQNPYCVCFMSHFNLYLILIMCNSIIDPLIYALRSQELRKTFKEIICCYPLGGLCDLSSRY
How it was run: (§2)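 HEK293 cells stably expressing the receptor were grown in MEM with 10% FBS and seeded 48 h ahead to 100000 cells/well. Cells were preincubated in EBSS with IBMX (0.5 mM) for 1 min at 37 °C, then given varied peptide concentrations for 3 min at 37 °C. The reaction was stopped with ice-cold Tris/EDTA, lysates were boiled 15 min, and cAMP was read by competitive binding kit.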

[3] = molecular target: T1, Melanocyte-stimulating hormone receptor; assay: Agonist activity at human melanocortin 1 receptor expressed in HEK293 cells assessed as intracellular cAMP accumulation incubated for 3 mins in presence of IBMX; format: functional, cell-based; how it was run: as §2
Target sequence in this assay (Q01726 whole entry): as the sequence (Q01726 whole entry) above

Melanocortin receptor 3 [4] = molecular target: T3, Melanocortin receptor 3 (Homo sapiens, UniProt P41968); assay: Displacement of 125I-labeled [Nle4,DPhe7]-alpha-MSH from human melanocortin 3 receptor expressed in HEK293 cells incubated for 40 mins by gamma counting analysis; format: cell-based
T3 sequence (P41968 whole entry): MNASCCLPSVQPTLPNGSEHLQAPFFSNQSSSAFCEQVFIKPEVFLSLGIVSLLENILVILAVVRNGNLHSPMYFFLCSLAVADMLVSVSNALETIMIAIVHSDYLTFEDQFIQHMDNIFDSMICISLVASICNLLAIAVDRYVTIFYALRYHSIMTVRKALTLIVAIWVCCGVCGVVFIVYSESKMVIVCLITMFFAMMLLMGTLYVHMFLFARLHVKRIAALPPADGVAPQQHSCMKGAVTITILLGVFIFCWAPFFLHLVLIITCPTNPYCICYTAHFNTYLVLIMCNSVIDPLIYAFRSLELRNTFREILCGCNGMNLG

Melanocortin receptor 4 [5] = molecular target: T2, Melanocortin receptor 4; assay: Displacement of 125I-labeled [Nle4,DPhe7]-alpha-MSH from human melanocortin 4 receptor expressed in HEK293 cells incubated for 40 mins by gamma counting analysis; format: cell-based
Melanocortin receptor 5 [6] = molecular target: T4, Melanocortin receptor 5 (Homo sapiens, UniProt P33032); assay: Agonist activity at human melanocortin 5 receptor expressed in HEK293 cells assessed as intracellular cAMP accumulation incubated for 3 mins in presence of IBMX; format: functional, cell-based; how it was run: as §2
T4 sequence (P33032 whole entry): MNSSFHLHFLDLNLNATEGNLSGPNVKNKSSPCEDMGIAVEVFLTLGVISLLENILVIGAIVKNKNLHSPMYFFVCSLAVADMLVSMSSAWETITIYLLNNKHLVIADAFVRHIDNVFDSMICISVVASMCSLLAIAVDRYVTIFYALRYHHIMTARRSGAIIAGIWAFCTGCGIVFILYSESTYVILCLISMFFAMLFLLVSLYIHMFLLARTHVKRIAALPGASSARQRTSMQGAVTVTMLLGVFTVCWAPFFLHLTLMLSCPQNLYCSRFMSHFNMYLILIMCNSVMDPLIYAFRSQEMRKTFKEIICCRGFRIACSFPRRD

Melanocortin receptor 5 [7] = molecular target: T4, Melanocortin receptor 5; assay: Displacement of 125I-labeled [Nle4,DPhe7]-alpha-MSH from human melanocortin 5 receptor expressed in HEK293 cells incubated for 40 mins by gamma counting analysis; format: cell-based
Melanocortin receptor 3 [8] = molecular target: T3, Melanocortin receptor 3; assay: Agonist activity at human melanocortin 3 receptor expressed in HEK293 cells assessed as intracellular cAMP accumulation incubated for 3 mins in presence of IBMX; format: functional, cell-based; how it was run: as §2
[9] = molecular target: T1, Melanocyte-stimulating hormone receptor; assay: Agonist activity at human melanocortin 1 receptor expressed in HEK293 cells assessed as increase in intracellular cAMP accumulation incubated for 3 mins relative to MT-2; format: functional, cell-based
How it was run: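 Stably transfected HEK293 cells grown in MEM with 10% FBS, penicillin/streptomycin and 1 mM sodium pyruvate, seeded 48 h ahead to 100000 cells/well. Cells preincubated 1 min at 37 °C in EBSS with IBMX (0.5 mM), then exposed to a concentration series for 3 min at 37 °C. Stopped with ice-cold Tris/EDTA, boiled 15 min, cAMP measured by competitive binding kit. Maximal cAMP expressed relative to the MT-II maximum; N = 4.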
Target sequence in this assay (Q01726 whole entry, looked up): as the sequence (Q01726 whole entry) above

[10] = molecular target: T1, Melanocyte-stimulating hormone receptor; assay: Displacement of 125I-labeled [Nle4,DPhe7]-alpha-MSH from human melanocortin 1 receptor expressed in HEK293 cells at 10 uM incubated for 40 mins by gamma counting analysis; format: cell-based
How it was run: as §1, with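 “bacitracin. Unlabeled peptide plus 125I-[Nle4,DPhe7]-α-MSH (0.1386 nM, 100000 cpm/well) for 40 min at 37 °C.” for “bacitracin.”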
Target sequence in this assay (Q01726 whole entry, looked up): as the sequence (Q01726 whole entry) above

Melanocortin receptor 4 [11] = molecular target: T2, Melanocortin receptor 4; assay: Agonist activity at human melanocortin 4 receptor expressed in HEK293 cells assessed as increase in intracellular cAMP accumulation incubated for 3 mins relative to MT-2; format: functional, cell-based
How it was run: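 Same cAMP protocol in stably transfected HEK293 cells: IBMX (0.5 mM) preincubation for 1 min, then a peptide concentration series for 3 min at 37 °C, and cAMP measured by competitive binding kit. Act% max = highest cAMP level reached by the peptide divided by the highest level reached by MT-II, in percent.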

Melanocortin receptor 3 [12] = molecular target: T3, Melanocortin receptor 3; assay: Agonist activity at human melanocortin 3 receptor expressed in HEK293 cells assessed as increase in intracellular cAMP accumulation incubated for 3 mins relative to MT-2; format: functional, cell-based
How it was run: (§3)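 Same cAMP protocol in stably transfected HEK293 cells: IBMX (0.5 mM) preincubation for 1 min, then a peptide concentration series for 3 min at 37 °C, and cAMP measured by competitive binding kit.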

Melanocortin receptor 5 [13] = molecular target: T4, Melanocortin receptor 5; assay: Agonist activity at human melanocortin 5 receptor expressed in HEK293 cells assessed as increase in intracellular cAMP accumulation incubated for 3 mins relative to MT-2; format: functional, cell-based; how it was run: as §3
Melanocortin receptor 3 [14] = molecular target: T3, Melanocortin receptor 3; assay: Agonist activity at human melanocortin 3 receptor expressed in HEK293 cells assessed as intracellular cAMP accumulation at 10 uM incubated for 3 mins in presence of IBMX; format: functional, cell-based
How it was run: (§4)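 Stably transfected HEK293 cells were grown in MEM with 10% FBS, penicillin/streptomycin and 1 mM sodium pyruvate, and seeded 48 h before assay to 100000 cells/well. Cells were preincubated 1 min at 37 °C in EBSS with IBMX (0.5 mM), then exposed to peptide for 3 min at 37 °C. The reaction was stopped with ice-cold Tris/EDTA, lysates were boiled 15 min, and cAMP was read by competitive binding kit.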

Melanocortin receptor 5 [15] = molecular target: T4, Melanocortin receptor 5; assay: Agonist activity at human melanocortin 5 receptor expressed in HEK293 cells assessed as intracellular cAMP accumulation at 10 uM incubated for 3 mins in presence of IBMX; format: functional, cell-based; how it was run: as §4
Melanocortin receptor 4 [16] = molecular target: T2, Melanocortin receptor 4; assay: Agonist activity at human melanocortin 4 receptor expressed in HEK293 cells assessed as intracellular cAMP accumulation at 10 uM incubated for 3 mins in presence of IBMX; format: functional, cell-based; how it was run: as §4
Melanocortin receptor 5 [17] = molecular target: T4, Melanocortin receptor 5; assay: Displacement of 125I-labeled [Nle4,DPhe7]-alpha-MSH from human melanocortin 5 receptor expressed in HEK293 cells at 10 uM incubated for 40 mins by gamma counting analysis; format: cell-based
How it was run: as §1, with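 “bacitracin. Unlabeled peptide plus 125I-[Nle4,DPhe7]-α-MSH (0.1386 nM, 100000 cpm/well) for 40 min at 37 °C.” for “bacitracin.”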

SMILES: CCCC[C@H](NC(C)=O)C(=O)N[C@H]1CC(=O)NCCCC[C@@H](C(N)=O)NC(=O)[C@H](Cc2c[nH]c3ccccc23)NC(=O)[C@H](CCCNC(=N)N)NC(=O)[C@@H](Cc2ccccc2)NC(=O)[C@@H]2CCCN2C(=O)[C@H](Cc2c[nH]c3ccccc23)NC1=O
IC50 ([1]; hek293): > 5000 nM | EC50 (Melanocortin receptor 4 [2]): 220 nM | EC50 ([3]; hek293): 26 nM | IC50 (Melanocortin receptor 3 [4]; hek293): 580 nM | IC50 (Melanocortin receptor 4 [5]; hek293): > 1000 nM | EC50 (Melanocortin receptor 5 [6]): 73 nM | IC50 (Melanocortin receptor 5 [7]): > 1000 nM | EC50 (Melanocortin receptor 3 [8]): > 1000 nM

SMILES: CCCC[C@H](NC(C)=O)C(=O)N[C@H]1CC(=O)NCCCC[C@@H](C(N)=O)NC(=O)[C@H](Cc2c[nH]c3ccccc23)NC(=O)[C@H](CCCNC(=N)N)NC(=O)[C@@H](Cc2ccc3ccccc3c2)NC(=O)[C@@H]2CCCN2C(=O)[C@H](Cc2c[nH]c3ccccc23)NC1=O
EC50 ([3]; hek293): > 1000 nM

%max [9]: 100% | inhibition [10]: inactive
SMILES: CCCC[C@H](NC(C)=O)C(=O)N[C@@H]1CC(=O)NCCCC[C@H](C(N)=O)NC(=O)[C@H](Cc2c[nH]c3ccccc23)NC(=O)[C@H](CCCNC(=N)N)NC(=O)[C@H](Cc2ccc3ccccc3c2)NC(=O)[C@H]2CCCN2C(=O)[C@@H](Cc2c[nH]c3ccccc23)NC1=O

%max [9]: 100% | IC50 [1]: > 5000 nM
SMILES: CCCC[C@H](NC(C)=O)C(=O)N[C@H]1CC(=O)NCCCC[C@@H](C(N)=O)NC(=O)[C@H](Cc2c[nH]c3ccccc23)NC(=O)[C@H](CCCNC(=N)N)NC(=O)[C@@H](Cc2ccc3ccccc3c2)NC(=O)[C@@H]2CCCN2C(=O)[C@@H]2CCCN2C1=O (Ac-[Nle]DPP[d2Nal]RWK-NH2; lactam 2-8)

SMILES: CCCC[C@@H](NC(C)=O)C(=O)N[C@H]1CC(=O)NCCCC[C@@H](C(N)=O)NC(=O)[C@@H](Cc2c[nH]c3ccccc23)NC(=O)[C@@H](CCCNC(=N)N)NC(=O)[C@@H](Cc2ccccc2)NC(=O)[C@@H]2CCCN2C(=O)[C@H](Cc2c[nH]c3ccccc23)NC1=O
%max [9]: 100% | %max (Melanocortin receptor 4 [11]): 84% | %max (Melanocortin receptor 3 [12]): 0% | %max (Melanocortin receptor 5 [13]): 89%

Activity (Melanocortin receptor 3 [14]): 0% | Activity (Melanocortin receptor 5 [15]): 0% | %max [9]: 100% | IC50 [1]: > 5000 nM | EC50 [3]: 860 nM | IC50 (Melanocortin receptor 3 [4]): 590 nM | Activity (Melanocortin receptor 4 [16]): 0% | IC50 (Melanocortin receptor 4 [5]): 1300 nM | inhibition (Melanocortin receptor 5 [17]): inactive
SMILES: CCCC[C@H](NC(C)=O)C(=O)N[C@H]1CC(=O)NCCCC[C@@H](C(N)=O)NC(=O)[C@H](Cc2c[nH]c3ccccc23)NC(=O)[C@H](CCCNC(=N)N)NC(=O)[C@@H](Cc2ccccc2)NC(=O)[C@@H]2CCCN2C(=O)[C@@H]2CCCN2C1=O (Ac-[Nle]DPP[dF]RWK-NH2; lactam 2-8)
